From ChEMBL document CHEMBL1275259, “In vitro antituberculosis activities of ACH-702, a novel isothiazoloquinolone, against quinolone-susceptible and quinolone-resistant isolates” (Antimicrob Agents Chemother, 2010)
Values after ≈ are worked out from the molar mass of the structure shown.

Tests used:
DNA gyrase subunit A = DNA gyrase subunit A (Mycobacterium tuberculosis, UniProt P9WG47); test: Inhibition of DNA supercoiling activity of wild type Mycobacterium tuberculosis DNA gyrase A
Method in brief: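 Gyrase reconstituted from wild-type GyrA plus wild-type GyrB at a 2:3 molar ratio. Supercoiling assay follows ATP-dependent conversion of relaxed pBR322 DNA to the supercoiled form. Supercoiled product quantified by ethidium bromide fluorescence after agarose gel electrophoresis.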

[1] = tested on: Mycobacterium tuberculosis; test: Antimicrobial activity against pansusceptible Mycobacterium tuberculosis isolate 1; assay type: functional
Method in brief: (§1)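 Broth microdilution MIC in modified 7H10 broth (pH 6.6). Drugs dissolved in DMSO at 1 mg/ml, then serially diluted. Isolates grown 5 to 10 days at 37°C on a rotary shaker, diluted to 100 Klett units and frozen. Final inoculum about 6 × 10^4 CFU/ml (range 1.2 × 10^4 to 2.6 × 10^5). Duplicate wells, sealed, read after about 21 days at 37°C in ambient air.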

[2] = tested on: Mycobacterium tuberculosis; test: Antimicrobial activity against pansusceptible Mycobacterium tuberculosis isolate 2; assay type: functional; method in brief: as §1
[3] = tested on: Mycobacterium tuberculosis; test: Antimicrobial activity against pansusceptible Mycobacterium tuberculosis isolate 3; assay type: functional; method in brief: as §1
[4] = tested on: Mycobacterium tuberculosis; test: Antimicrobial activity against pansusceptible Mycobacterium tuberculosis isolate 4; assay type: functional; method in brief: as §1
[5] = tested on: Mycobacterium tuberculosis; test: Antimicrobial activity against pansusceptible Mycobacterium tuberculosis isolate 5; assay type: functional; method in brief: as §1
[6] = tested on: Mycobacterium tuberculosis; test: Antimicrobial activity against pansusceptible Mycobacterium tuberculosis isolate 6; assay type: functional; method in brief: as §1
[7] = tested on: Mycobacterium tuberculosis; test: Antimicrobial activity against pansusceptible Mycobacterium tuberculosis isolate 7; assay type: functional; method in brief: as §1
[8] = tested on: Mycobacterium tuberculosis; test: Antimicrobial activity against Mycobacterium tuberculosis isolate 13 isolated from Beijing; assay type: functional; method in brief: as §1
[9] = tested on: Mycobacterium tuberculosis; test: Antimicrobial activity against pansusceptible Mycobacterium tuberculosis isolate 14; assay type: functional; method in brief: as §1

DNA gyrase subunit A, sequence (P9WG47 whole entry): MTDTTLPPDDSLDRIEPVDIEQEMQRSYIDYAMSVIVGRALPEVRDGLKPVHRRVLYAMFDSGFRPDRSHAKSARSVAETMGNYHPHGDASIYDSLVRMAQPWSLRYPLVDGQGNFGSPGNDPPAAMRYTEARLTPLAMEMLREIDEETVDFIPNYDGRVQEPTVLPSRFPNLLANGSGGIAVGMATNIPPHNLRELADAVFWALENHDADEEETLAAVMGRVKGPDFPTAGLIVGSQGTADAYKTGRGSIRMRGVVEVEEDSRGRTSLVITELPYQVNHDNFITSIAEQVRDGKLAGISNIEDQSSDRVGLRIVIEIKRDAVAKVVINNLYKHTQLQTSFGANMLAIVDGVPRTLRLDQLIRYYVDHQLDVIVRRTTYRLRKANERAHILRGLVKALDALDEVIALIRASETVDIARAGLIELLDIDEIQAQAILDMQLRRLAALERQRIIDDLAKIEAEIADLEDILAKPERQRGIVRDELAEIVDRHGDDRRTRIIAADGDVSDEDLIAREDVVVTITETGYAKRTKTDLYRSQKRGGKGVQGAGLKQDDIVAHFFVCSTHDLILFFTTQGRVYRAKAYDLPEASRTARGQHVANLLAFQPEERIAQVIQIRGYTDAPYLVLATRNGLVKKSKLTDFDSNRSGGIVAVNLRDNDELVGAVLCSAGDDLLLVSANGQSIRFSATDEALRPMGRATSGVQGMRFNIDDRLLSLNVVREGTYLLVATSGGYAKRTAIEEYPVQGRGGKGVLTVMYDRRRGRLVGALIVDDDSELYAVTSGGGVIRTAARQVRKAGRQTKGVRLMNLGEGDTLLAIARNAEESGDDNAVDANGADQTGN

Row | Compound | IC50 (DNA gyrase subunit A) | MIC [1] | MIC [2] | MIC [3] | MIC [4] | MIC [5] | MIC [6] | MIC [7] | MIC [8] | MIC [9]
1 | COc1c(N2CCNC(C)C2)c(F)cc2c(=O)c(C(=O)O)cn(C3CC3)c12 (centres undefined) [GATIFLOXACIN] | 9.4 µM |  |  |  |  |  |  |  |  | 
2 | CO[C@H]1/C=C/O[C@@]2(C)Oc3c(C)c(O)c4c(O)c(c(/C=N/N5CCN(C)CC5)c(O)c4c3C2=O)NC(=O)/C(C)=C\C=C\[C@H](C)[C@H](O)[C@@H](C)[C@@H](O)[C@@H](C)[C@H](OC(C)=O)[C@@H]1C [RIFAMPIN] |  | 0.004 µg/mL (≈ 0.00486 µM) | ≤ 0.001 µg/mL | 0.004 µg/mL (≈ 0.00486 µM) | 0.008 µg/mL (≈ 0.00972 µM) | 0.015 µg/mL (≈ 0.0182 µM) | 0.008 µg/mL (≈ 0.00972 µM) | 0.004 µg/mL (≈ 0.00486 µM) | 0.002 µg/mL (≈ 0.00243 µM) | 0.002 µg/mL (≈ 0.00243 µM)
3 | C[C@H]1COc2c(N3CCN(C)CC3)c(F)cc3c(=O)c(C(=O)O)cn1c23 [LEVOFLOXACIN] | 52 µM |  |  |  |  |  |  |  |  | 
4 | COc1c(N2C[C@@H]3CCCN[C@@H]3C2)c(F)cc2c(=O)c(C(=O)O)cn(C3CC3)c12 [MOXIFLOXACIN] |  | 0.03 µg/mL (≈ 0.0747 µM) | 0.03 µg/mL (≈ 0.0747 µM) | 0.03 µg/mL (≈ 0.0747 µM) | 0.06 µg/mL (≈ 0.149 µM) | 0.06 µg/mL (≈ 0.149 µM) | 0.03 µg/mL (≈ 0.0747 µM) | 0.06 µg/mL (≈ 0.149 µM) | 0.03 µg/mL (≈ 0.0747 µM) | 0.03 µg/mL (≈ 0.0747 µM)
5 | NNC(=O)c1ccncc1 [ISONIAZID] |  | 0.03 µg/mL (≈ 0.219 µM) | 0.06 µg/mL (≈ 0.438 µM) | 0.06 µg/mL (≈ 0.438 µM) | 0.06 µg/mL (≈ 0.438 µM) | 0.125 µg/mL (≈ 0.911 µM) | 0.06 µg/mL (≈ 0.438 µM) | 0.06 µg/mL (≈ 0.438 µM) | 0.125 µg/mL (≈ 0.911 µM) | 0.06 µg/mL (≈ 0.438 µM)
6 | COc1c(N2CC[C@@H](C(C)(C)N)C2)c(F)cc2c(=O)c3c(=O)[nH]sc3n(C3CC3)c12 | 2.9 µM | 0.06 µg/mL (≈ 0.139 µM) | 0.03 µg/mL (≈ 0.0694 µM) | 0.06 µg/mL (≈ 0.139 µM) | 0.06 µg/mL (≈ 0.139 µM) | 0.06 µg/mL (≈ 0.139 µM) | 0.03 µg/mL (≈ 0.0694 µM) | 0.06 µg/mL (≈ 0.139 µM) | 0.06 µg/mL (≈ 0.139 µM) | 0.06 µg/mL (≈ 0.139 µM)
